Assay results as given in paper PMC6133080 (European Journal of Drug Metabolism and Pharmacokinetics, 2018).
Where two headings read alike, the source gives them in different places.

Experiments:
[1] = Ketoconazole study: safety and tolerability; format: in vivo, human; settings: for Subjects with abdominal pain upper / Subjects with any AE (s) / Subjects with back pain / Subjects with dizziness / Subjects with dry mouth / Subjects with excoriation / Subjects with fatigue / Subjects with headache / Subjects with nasopharyngitis / Subjects with ocular hyperemia / Subjects with puncture site induration / Subjects with puncture site pain: nintedanib 50 mg single dose, ketoconazole 400 mg once daily for 3 days
Outline: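 Healthy subjects in an open-label 2-way crossover with randomized sequences. The pilot period had 8 subjects and the main period 26 further subjects. Nintedanib 50 mg was given alone and after ketoconazole 400 mg once daily for 3 days (1 h after the last dose in the pilot), with ≥14 days between nintedanib doses. AEs from one drug intake to the next, washout included, were assigned to that treatment period (nintedanib, ketoconazole, or both). Labs, vital signs, 12-lead ECG and physical exam were also recorded.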

CYP = settings: in vitro; cited from earlier work
[2] = format: in vivo, human
[3] = Rifampicin study: safety and tolerability; format: in vivo, human; settings: for Subjects with any AE (s) / Subjects with chromaturia / Subjects with cough / Subjects with dermatitis contact / Subjects with diarrhea / Subjects with dizziness / Subjects with dysphagia / Subjects with eye pain / Subjects with fatigue / Subjects with feces discolored / Subjects with feeling hot / Subjects with flatulence / Subjects with headache / Subjects with influenza / Subjects with laceration / Subjects with nausea / Subjects with night sweats / Subjects with oropharyngeal pain / Subjects with pollakiuria / Subjects with rhinitis / Subjects with vessel puncture site paresthesia: nintedanib 150 mg single dose, rifampicin 600 mg once daily for 7 days
Outline: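 26 healthy subjects in an open-label, two-period, fixed-sequence design. A single oral nintedanib 150 mg dose was given alone, then again the morning after the last oral rifampicin 600 mg once-daily dose (7 days), with ≥14 days between nintedanib doses. AEs within 72 h of each nintedanib dose were assigned to that period. AEs later than 72 h after nintedanib alone and before rifampicin started were counted as washout. Labs, vital signs, 12-lead ECG and physical exam were also assessed.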

[4] = format: in vivo, human; remark: listed apart in the source
Outline: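 Open-label, fixed-sequence, two-period study in 26 healthy subjects. A single oral 150 mg dose was given alone, then the morning after the last of 7 daily oral 600 mg co-drug doses. Doses were ≥14 days apart. Plasma sampled pre-dose to 72 h and assayed by LC-MS/MS. Cmax observed; AUC by linear-up/log-down trapezoidal rule; log values analysed by ANOVA (treatment fixed, subject random), giving geometric mean ratios with 90% CIs.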

[5] = cited from earlier work
p-glycoprotein (P-gp) = settings: cited from earlier work
esterases = settings: in vitro; cited from earlier work
[6] = co-administration with ketoconazole
[7] = test nintedanib 50 mg + ketoconazole 400 mg vs reference nintedanib 50 mg
[8] = single dose of nintedanib alone and with rifampicin
[9] = co-administration with rifampicin
[10] = test nintedanib 150 mg + rifampicin 600 mg vs reference nintedanib 150 mg
[11] = single dose of nintedanib alone and with ketoconazole

In the case of `CC(=O)N1CCN(c2ccc(OCC3COC(Cn4ccnc4)(c4ccc(Cl)cc4Cl)O3)cc2)CC1` (centres unmarked) [Ketoconazole], the “Subjects with abdominal pain upper” value [1] is reported as 1 (2.9) n (%), the “Subjects with any AE (s)” value [1] is reported as 3 (8.8) n (%) and the “Subjects with back pain” value [1] is reported as 0 n (%). For the same molecule, the Subjects with dizziness [1] was 0 n (%), the “Subjects with dry mouth” value [1] was 1 (2.9) n (%) and the Subjects with excoriation [1] was 0 n (%). The Subjects with fatigue [1] was 0 n (%), the Subjects with headache [1] was 2 (5.9) n (%) and the Subjects with nasopharyngitis [1] was 0 n (%). The “Subjects with ocular hyperemia” value [1] was 0 n (%), the “Subjects with puncture site induration” value [1] was 0 n (%) and the “Subjects with puncture site pain” value [1] was 0 n (%).

For `COC(=O)c1ccc2c(c1)NC(=O)/C2=C(\Nc1ccc(N(C)C(=O)CN2CCN(C)CC2)cc1)c1ccccc1` [Nintedanib], the “Share of CYP-dependent metabolism” value (CYP) is listed as “about 5%”, the “Effect on tmax and t½ of nintedanib” value ([2]; co-administration of ketoconazole) is listed as “unaffected” and the “Increase in exposure to nintedanib based on AUC” value [2, 6] is listed as “about 1.6 fold”. The “Increase in exposure to nintedanib based on Cmax” value [2, 6] was ~1.7 fold, the Tmax ([2]; human, plasma, oral) was 3 h and the half-life ([2]; human, plasma, oral) was 15.6 h. The AUC(0-inf) ([2]; human, plasma, po, 50 mg) was 38.6 ng·h/mL, the AUC(0-t) ([2]; human, plasma, po, 50 mg) was 35.7 ng·h/mL and the Cmax ([2]; human, plasma, po, 50 mg) was 4.19 ng/mL. The half-life ([2]; human, plasma, po, 50 mg) was 18.1 h, the “Exposure to nintedanib (AUC0–∞, Cmax, AUC0–tz) higher when co-administered with ketoconazole than alone” value ([2]; nintedanib 50 mg, ketoconazole 400 mg once daily for 3 days) was 1.6–1.7 fold and the “Relative bioavailability, GMR (90% CI) of AUC0–tz” value [2, 7] was 168.1 (155.3–182.0) %. For the same molecule, the “Relative bioavailability, GMR (90% CI) of AUC0–∞” value [2, 7] was 160.5 (148.2–173.7) %, the “Relative bioavailability, GMR (90% CI) of Cmax” value [2, 7] was 179.6 (157.6–204.8) % and the “Subjects with any AE (s)” value [3] was 5 (19.2) n (%). The Subjects with chromaturia [3] was 0 n (%), the Subjects with cough [3] was 0 n (%) and the “Subjects with dermatitis contact” value [3] was 0 n (%). For the same molecule, the Subjects with diarrhea [3] was 5 (19.2) n (%), the Subjects with dizziness [3] was 0 n (%) and the Subjects with dysphagia [3] was 0 n (%). For the same molecule, the “Subjects with eye pain” value [3] was 0 n (%), the Subjects with fatigue [3] was 0 n (%) and the “Subjects with feces discolored” value [3] was 0 n (%). For the same molecule, the “Subjects with feeling hot” value [3] was 0 n (%), the Subjects with flatulence [3] was 0 n (%) and the Subjects with headache [3] was 1 (3.8) n (%). For the same molecule, the Subjects with influenza [3] was 0 n (%), the Subjects with laceration [3] was 0 n (%) and the Subjects with nausea [3] was 0 n (%). The “Subjects with night sweats” value [3] was 0 n (%), the “Subjects with oropharyngeal pain” value [3] was 0 n (%) and the Subjects with pollakiuria [3] was 0 n (%). The Subjects with rhinitis [3] was 0 n (%), the “Subjects with vessel puncture site paresthesia” value [3] was 0 n (%) and the “Serious AEs” value [3, 8] was “No serious AEs”. For the same molecule, the Tolerability [3, 8] was “well tolerated”, the “Effect on tmax and t½ of nintedanib” value ([4]; co-administration of rifampicin) was “unaffected” and the “Reduction of exposure to nintedanib based on AUC” value [4, 9] was “about 50%”. The “Reduction of exposure to nintedanib based on Cmax” value [4, 9] was ~60%, the Tmax ([4]; human, plasma, oral) was 4 h and the half-life ([4]; human, plasma, oral) was 23.4 h. It also gave an AUC(0-inf) ([4]; human, plasma, po, 150 mg) of 183 ng·h/mL, an AUC(0-t) ([4]; human, plasma, po, 150 mg) of 173 ng·h/mL and a Cmax ([4]; human, plasma, po, 150 mg) of 22.1 ng/mL. The half-life ([4]; human, plasma, po, 150 mg) was 22.5 h, the “Relative bioavailability, GMR (90% CI) of AUC0–tz” value [4, 10] was 50.0 (46.9–53.3) % and the “Relative bioavailability, GMR (90% CI) of AUC0–∞” value [4, 10] was 50.1 (47.2–53.3) %. The “Relative bioavailability, GMR (90% CI) of Cmax” value [4, 10] was 59.8 (53.8–66.4) %, the “Subjects with abdominal pain upper” value [1] was 0 n (%) and the “Subjects with any AE (s)” value [1] was 8 (25.8) n (%). For the same molecule, the “Subjects with back pain” value [1] was 0 n (%), the Subjects with dizziness [1] was 1 (3.2) n (%) and the “Subjects with dry mouth” value [1] was 0 n (%). The Subjects with excoriation [1] was 0 n (%), the Subjects with fatigue [1] was 1 (3.2) n (%) and the Subjects with headache [1] was 5 (16.1) n (%). For the same molecule, the Subjects with nasopharyngitis [1] was 2 (6.5) n (%), the “Subjects with ocular hyperemia” value [1] was 1 (3.2) n (%) and the “Subjects with puncture site induration” value [1] was 0 n (%). For the same molecule, the “Subjects with puncture site pain” value [1] was 0 n (%), the “Serious AEs” value [1, 11] was “No serious AEs” and the Tolerability [1, 11] was “well tolerated”. For the same molecule, the Terminal half-life [5] was 10 to 15 h, the Volume of distribution ([5]; geometric mean) was 1050 L and the Percentage absorbed ([5]; nintedanib 100 mg in healthy volunteers, estimated) was 23%. The Absolute bioavailability ([5]; nintedanib 100 mg in healthy volunteers) was “approximately 5%”, the “Time to maximum plasma concentration” value ([5]; oral administration) was 2 to 4 h and the “Time to steady state” value ([5]; oral dosing) was ≤ 7 days. The “Substrate for p-glycoprotein (P-gp)” value (p-glycoprotein (P-gp)) was “substrate” and the “Share of ester cleavage” value (esterases) was “about 25%”.

For `CO[C@H]1/C=C/O[C@@]2(C)Oc3c(C)c(O)c4c(O)c(c(/C=N/N5CCN(C)CC5)c(O)c4c3C2=O)NC(=O)/C(C)=C\C=C\[C@H](C)[C@H](O)[C@@H](C)[C@@H](O)[C@@H](C)[C@H](OC(C)=O)[C@@H]1C` [Rifampicin], the “Subjects with any AE (s)” value [3] was 25 (100) n (%), the Subjects with chromaturia [3] was 25 (100) n (%) and the Subjects with cough [3] was 1 (4.0) n (%). For the same molecule, the “Subjects with dermatitis contact” value [3] was 0 n (%), the Subjects with diarrhea [3] was 1 (4.0) n (%) and the Subjects with dizziness [3] was 2 (8.0) n (%). The Subjects with dysphagia [3] was 1 (4.0) n (%), the “Subjects with eye pain” value [3] was 1 (4.0) n (%) and the Subjects with fatigue [3] was 2 (8.0) n (%). For the same molecule, the “Subjects with feces discolored” value [3] was 3 (12.0) n (%), the “Subjects with feeling hot” value [3] was 1 (4.0) n (%) and the Subjects with flatulence [3] was 2 (8.0) n (%). For the same molecule, the Subjects with headache [3] was 5 (20.0) n (%), the Subjects with influenza [3] was 0 n (%) and the Subjects with laceration [3] was 1 (4.0) n (%). The Subjects with nausea [3] was 1 (4.0) n (%), the “Subjects with night sweats” value [3] was 1 (4.0) n (%) and the “Subjects with oropharyngeal pain” value [3] was 0 n (%). For the same molecule, the Subjects with pollakiuria [3] was 1 (4.0) n (%), the Subjects with rhinitis [3] was 1 (4.0) n (%) and the “Subjects with vessel puncture site paresthesia” value [3] was 0 n (%).
